Screens as filed in PubChem BioAssay.
In the library only some 3.8% were active in any assay of this set; here they are far more common.
TMEM16A inh = TMEM16A chloride channel inhibitors, primary screen, cell-based, HTS. AID 588511, 2011. HEK293 TMEM16A/YFP iodide influx fluorescence, ionomycin. normalized B-score (activity score, 25-100; higher = stronger inhibition) at 10 µM. 1.2% of 310,000 active;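 active = ratio plate-corrected score three or more library SD toward inhibition, starting fluorescence score within five deviations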;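 also: score derived from kinetic fluorescence span divided by baseline fluorescence per well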
Target sequence (Q8BHY3 whole entry, looked up): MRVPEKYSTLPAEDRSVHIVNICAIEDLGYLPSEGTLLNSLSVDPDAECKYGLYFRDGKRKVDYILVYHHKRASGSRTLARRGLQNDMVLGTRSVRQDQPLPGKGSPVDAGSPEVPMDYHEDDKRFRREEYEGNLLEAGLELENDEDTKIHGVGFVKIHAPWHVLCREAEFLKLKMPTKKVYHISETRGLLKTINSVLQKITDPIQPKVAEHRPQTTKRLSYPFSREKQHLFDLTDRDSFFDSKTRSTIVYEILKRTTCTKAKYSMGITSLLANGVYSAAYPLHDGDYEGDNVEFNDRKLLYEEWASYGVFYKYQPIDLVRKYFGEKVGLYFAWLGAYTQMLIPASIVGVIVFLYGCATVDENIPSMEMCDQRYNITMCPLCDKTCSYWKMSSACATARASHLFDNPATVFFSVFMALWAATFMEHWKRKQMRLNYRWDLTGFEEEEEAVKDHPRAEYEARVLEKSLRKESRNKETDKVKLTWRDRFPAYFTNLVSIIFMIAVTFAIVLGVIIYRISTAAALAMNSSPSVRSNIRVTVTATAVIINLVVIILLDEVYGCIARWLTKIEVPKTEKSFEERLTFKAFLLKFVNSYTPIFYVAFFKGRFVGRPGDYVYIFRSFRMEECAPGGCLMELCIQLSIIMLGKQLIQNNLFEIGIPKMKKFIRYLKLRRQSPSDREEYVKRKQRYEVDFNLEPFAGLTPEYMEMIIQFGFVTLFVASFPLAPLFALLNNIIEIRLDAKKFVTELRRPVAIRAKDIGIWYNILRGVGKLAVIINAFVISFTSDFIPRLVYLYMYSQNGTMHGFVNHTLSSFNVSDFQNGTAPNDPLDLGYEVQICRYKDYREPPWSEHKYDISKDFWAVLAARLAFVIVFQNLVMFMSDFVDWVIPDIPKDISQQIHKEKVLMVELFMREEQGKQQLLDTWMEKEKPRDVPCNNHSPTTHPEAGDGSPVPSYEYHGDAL
CSC inhib = cancer stem cell viability inhibitors, primary screen, luminescence. 1.1% of 300,000 active. inhibition, % at 7.5 µM. cancer stem cell-like cells viability; in the data active = inhibition above about 75%; tested in HMLE shEcad cells
MC4R barr agon = MC4R agonists recruiting beta-arrestin, primary screen, cell-based, luminescence, agonist arm of biased-ligand search; U2OS MC4R beta-arrestin complementation; percent of melanotan II response, DMSO zero; activation, % at 8.9 µM; 0.98% of 360,000 active; AID 540308, 2011;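 active = activation above a per-plate cutoff, the mean activation of sample wells on that plate plus 3 SD, cut at about 8% in these data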
Beta cell apopt = inhibitors of cytokine-induced beta cell apoptosis, primary screen, luminescence | INS-1E cytokine-induced death, ATP luminescence, 48 h; percent of positive-control rescue, neutral wells zero | protection from apoptosis, % (concentration not given with the values) | 0.8% of 300,000 active | AID 435005, 2010;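 active = Every replicate reaches about 75%, or at least half do and their mean reaches it too, limit read from the data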;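 also: 0% = cytokine-treated negative control wells and 100% = positive control rescue; higher means more ATP so stronger rescue from cytokine killing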
MC4R antag cAMP = MC4R antagonists of cAMP signaling, primary screen, cell-based, TR-FRET, antagonist arm of biased-ligand search | Melanocortin receptor 4 (Homo sapiens), P32245 | MC4R-expressing cells, MTII-stimulated cAMP, LANCE TR-FRET | inhibition, % at 6.5 µM | 0.48% of 360,000 active;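 active = inhibition above its plate's cutoff, the mean of tested wells on that plate plus 3 SD, cut at about 29% in these data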;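 also: 0% = Melanotan II alone and 100% = Melanotan II plus saturating MCL0020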
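Material: human MC4R-expressing U2OS cells. Probe or stimulus: Melanotan II challenge. Dosing: 6.5 µM single dose. Times: 30-min compound, 1-h challenge, 1-h detection, room temperature. Technique: TR-FRET with Eu-cAMP and labeled anti-cAMP, 671 nm. Replication: singlicate.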
ANO1 activ = TMEM16A chloride channel activators or potentiators, primary screen, cell-based, HTS. Anoctamin-1 (Mus musculus), Q8BHY3. HEK293 TMEM16A/YFP-H148Q/I152L, iodide quench fluorescence; stronger effect = lower value. B-score at 10 µM. 0.3% of 340,000 active. AID 623877, 2012;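 active = fluorescence-ratio B-score plate-corrected deviation score at least 3 library SD below zero, with starting fluorescence score within 5 deviations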;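 also: channel opened by trigger with iodide after compound preincubation; score built on the fluorescence ratio of max minus min over baseline; more negative score means more quench and so TMEM16A activation or potentiation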
cAMP nonselect = nonselective cAMP signaling inhibitors, parental cells, counter-screen for MC4R biased antagonist project, cell-based, TR-FRET, U2OS, forskolin, triplicate; shares compounds with MC4R antag cAMP; LANCE TR-FRET; inhibition, % at 6.5 µM; 26% of 1,600 active; AID 602193, 2012;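 active = mean inhibition over triplicates above the low-control well mean plus 3 SD, set per campaign, cut at about 13% in these data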;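 also: signal is single emission at 671 nm which falls as cellular cAMP rises; 0% = forskolin-stimulated wells and 100% = buffer without forskolin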
MC4R antag conf = MC4R cAMP antagonists, retest, confirmation, cell-based, TR-FRET; 27% of 1,600 active; shares compounds with MC4R antag cAMP; inhibition, % at 6.5 µM; AID 602195, 2012; MC4R-expressing cells, MTII-stimulated cAMP; in the data active = inhibition above about 29%;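 also: 0% = agonist stimulated wells alone and 100% = agonist stimulated wells plus saturating reference antagonist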
An asterisk follows results filed as active; i = inactive; . = no result shown.

SMILES	TMEM16A inh	CSC inhib	MC4R barr agon	Beta cell apopt	MC4R antag cAMP	ANO1 activ	cAMP nonselect	MC4R antag conf
Cc1cc(Cl)c2oc(C(=O)N3CCN(C(=O)c4ccco4)CC3)c(C)c2c1	i	-10	2	2	-7	i	.	.
CC1(C)C(=O)Nc2ccccc2N1C(=O)COc1ccc(C#N)cc1	.	-13	-2	1	4	i	.	.
Cc1cccc2c(N=Nc3ccc(S(=O)(=O)Nc4ccc(Cl)cc4)cc3[N+](=O)[O-])c(O)[nH]c12	i	-5	-1	-3	1	i	.	.
CCOC(=O)c1cc(S(=O)(=O)N2CCN(C3CCCCC3)CC2)cn1C	i	-10	-1	-5	12	i	.	.
Cc1ccnn1CCC(=O)N1CCCC(CCC(=O)NCc2ccccc2F)C1 (stereo unspecified)	i	-3	1	-7	29*	i	0	3
Cc1cc(NS(=O)(=O)c2ccc(NC(=O)c3oc4ccccc4c3C)cc2)no1	i	-13	1	1	29*	i	0	-2
CCCCCCCN(c1ccccc1)[C@@H]1C[C@H]2CCCC(=O)N3CC[C@@H](C1)[C@@H]23	.	.	4	.	34*	i	-7	34*
Cc1cc(C(=O)O)ccc1-c1ccc(/C=C2\NC(=O)N(Cc3ccccc3Cl)C2=O)o1	i	11	1	6	37*	i	2	-3
O=C(c1ccc(Cl)cc1)C1CCCN(Cc2ccc(Oc3ncccn3)cc2)C1 (stereo unspecified)	i	14	1	4	0	i	.	.
Cc1cccc(NC(=S)NC(=O)c2ccc(-c3ccccc3)cc2)n1	i	.	4	4	19	i	.	.
CC(C)(C)OC(=O)NCc1ccc(NC(=O)c2nc[nH]c2C(=O)NCCCNC(=O)c2[nH]cnc2C(=O)Nc2ccc(CNC(=O)OC(C)(C)C)cc2)cc1	.	114*	8.7*	11	31*	i	3	8
O=c1oc2cc(O)c(Cl)cc2c2ccccc12	i	-12	-2	-3	56*	i	41*	64*
CSc1ccc(OC2CCCCC2NS(=O)(=O)c2ccc(Cl)cc2)cc1 (stereo unspecified)	i	.	2	1	31*	i	0	16
COC(=O)CSc1nc2ccccc2nc1SCC(=O)OC	i	7	1	-6	36*	i	6	-4
Cc1cc(CCNC=O)c(C)c2c1oc1ccccc12	.	.	-1	.	-18	i	.	.
CCOC(=O)c1c(NC(=O)c2ccccc2Cl)sc2c1CCc1ccccc1-2	i	46	-2	1	16	i	.	.
O=C(CSc1nccc(=O)[nH]1)Nc1ccccc1Sc1ccccc1	i	-2	1	-1	31*	i	0	-12
CC(O)(c1ccc(F)c(F)c1)c1nc(-c2cccc3cccnc23)cs1 (stereo unspecified)	.	.	5	.	-5	.	.	.
Cc1ccc(NC(=O)c2cccc3cccnc23)cc1	i	-12	1	3	6	i	.	.
COc1cc(OC)cc(Oc2ccc(S(=O)(=O)N3CCCCC3)cc2[N+](=O)[O-])c1	i	-1	-1	2	30*	i	9	22
O=C(COC(=O)CNC(=O)c1cccc([N+](=O)[O-])c1)Nc1nc2ccccc2s1	i	-8	-2	-5	31*	i	7	13
CC(=O)N/N=C\c1cccc(OC/C=C/c2ccccc2)c1	i	-2	2	6	-1	i	.	.
CCOc1cc(N2CCOCC2)c(OCC)cc1NC(=O)c1nn(CC)c(=O)c2ccccc12	.	.	-2	36	9	i	.	.
COc1ccc(COc2cc(-c3cccc(OC)c3)nc3ccc(NC(=O)c4cccnc4)cc23)cc1	i	38	-2	12	33*	i	2	13
COCC(=O)Oc1cc(-c2ccc(C)cc2C)c(OC(=O)COC)c(-c2ccc(C)cc2C)c1	.	.	0	.	30*	.	8	6
SMILES	TMEM16A inh	CSC inhib	MC4R barr agon	Beta cell apopt	MC4R antag cAMP	ANO1 activ	cAMP nonselect	MC4R antag conf
CCCn1c(SCC(=O)NCC)nc2sc3c(c2c1=O)CCC3	i	-15	1	4	17	i	.	.
Cc1cccnc1NC(=O)CNC(=O)c1cccs1	i	-9	-3	-5	2	i	.	.
OCCN1CCN(c2cc(C(F)(F)F)nc3c(F)cccc23)CC1	i	5	-2	0	30*	i	-2	5
Cc1ccc2nc(COC(=O)c3cccnc3Cl)cc(=O)n2c1	.	.	0	.	7	.	.	.
COc1ccc(/C=C/C(=O)NC(=S)Nc2ccc(Br)cn2)cc1	i	.	0	.	8	i	.	.
O=C1C=C(c2cccc(Cl)c2)C[C@@H](c2ccc3c(c2)OCO3)C1	.	34	0	0	1	i	.	.
CCOc1ncccc1C(=O)Nc1nc(C(C)(C)C)cs1	i	11	8.7*	8	34*	i	1	-2
O=C1C(Cl)=C(NCCc2ccccc2)C(=O)c2ccccc21	.	.	-4	.	42*	i	10	-18
OC[C@@H]1CN(Cc2ccccc2)C[C@H](n2cnc3c(NC4CCCC4)ncnc32)O1	.	.	0	.	3	.	.	.
COCCCn1c(=O)/c(=C\c2cccc(OC)c2OC)s/c1=C(/C#N)C(=O)Nc1ccc(C(=O)O)cc1	i	6	0	-2	29*	i	-8	-5
Cc1ccc(C)c(Cn2c(C)nc3c(sc(=S)n3-c3ccccc3)c2=O)c1	i	-3	-1	-3	31*	i	2	-5
Cc1ccc(NC(=O)c2ncn(CCCN(C)CCc3ccccn3)n2)cc1C	.	.	-2	.	3	.	.	.
COc1ccccc1N(C)S(=O)(=O)c1ccc(C(=O)OCC(=O)c2c[nH]c3ccccc23)cc1	i	5	4	-7	39*	i	5	5
Cc1sc2ncnc(Sc3ccccc3C(=O)O)c2c1C	i	-11	0	-6	97*	i	50*	87*
Cc1ccc(C)c(Nc2nc(-c3ccncc3)nc3ccccc23)c1	i	15	3	7	-7	i	.	.
COc1ccc(S(=O)(=O)c2ccc(O)cc2)cc1	i	-12	-1	3	3	i	.	.
CC(=O)Nc1ccc(S(=O)(=O)N(C)CC(=O)OCC(=O)NC(C)C23CC4CC(CC(C4)C2)C3)cc1 (stereo unspecified)	i	.	-2	.	30*	i	8	18
